Data taken from PMC7564034 (Acta Pharmaceutica Sinica. B, 2019).
Read-outs that look alike come from different tables or passages of the source.

How the values were obtained:
HUVECs [1] = assay: EDU staining; type: cell-based, human; conditions: Rd 2, 10, 50 μmol/L; 24 h; hypoxia
VEGF = assay: ELISA of VEGF secretion in tumors; type: in vivo, Balb/c mice harboring LoVo xenografts; conditions: 15 days i.p., vs vehicle
In short: (§1)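 Mice received test compound i.p. for 15 days. Tumors were harvested 20 min after the final dose and homogenized in RIPA buffer. VEGF and FGF were quantified by ELISA kit and normalized to protein content measured by BCA assay. Compared with vehicle.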

[2] = system: tumor vessels in LoVo xenografts; assay: CD31 staining of tumor slides, microvessels and vessel branches; type: in vivo, Balb/c nude mice; conditions: 15 days i.p.
In short: (§2)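 Tumors from mice given test compound i.p. for 15 days were fixed in 4% PFA and cut into 12 μm sections. Sections were stained overnight with anti-CD31 at 1:100; for pericyte coverage, anti-SMA at 1:100 was added. Cy5- or Cy2-conjugated secondary (1:200) was applied for 1 h at 37 °C. Confocal Z-stacks were reconstructed in 3D or as maximum intensity projections. Compared with vehicle.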

[3] = type: in vivo, Balb/c nude mice harboring LoVo xenografts; conditions: 20 min after 15-day SMI treatment
In short: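 Male 6-week Balb/c nude mice (18 ± 1 g) bearing LoVo xenografts were given SMI intraperitoneally for 15 days. Tumors collected 20 min after the final dose were minced and digested 1 h in DMEM with 2 mg/mL collagenase type I and 0.1 mg/mL DNase I. Cells were split into endothelial, hematopoietic and other fractions; purity was checked by flow cytometry (anti-mouse CD45, viability stain). n = 3, mean ± SEM.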

[4] = type: in vivo, Balb/c nude mice harboring LoVo xenografts; conditions: for Cmax / Tmax: Balb/c nude, mouse, plasma
In short: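 Male LoVo-xenograft nude mice (6 weeks old) received 10 mL/kg i.p., either once or daily for 8 days. Blood (~0.1 mL) was drawn from the oculi chorioideae vein into heparin tubes between 5 min and 96 h after the last dose, 5 mice per time point. Plasma was spun at 8000 rpm for 5 min and extracted with methanol. AUC0–∞ and the multiple/single ratio were derived.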

HUVECs [5] = assay: Capillary-like tube formation assay; type: cell-based; conditions: Homo sapiens, HUVEC, read-out: Inhibition of tube formation ability of HUVECs
In short: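 Conditioned medium was taken as supernatant after 24 h exposure to test compound (2, 10, 50 μmol/L). HUVECs were seeded at 5 × 10^4 cells/well on Matrigel and treated with this medium for 5.5 h under normoxia or hypoxia (1% O2, 5% CO2). Tubes were stained with calcein for 0.5 h before imaging.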

LoVo xenografts = assay: Xenograft tumor growth, SMI or Rd combined with 5FU, 20-day treatment; type: in vivo, Balb/c mice; conditions: SMI 10 mL/kg/day or Rd 5 mg/kg/day i.p., 20 days, without 5FU
In short: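 LoVo-xenograft mice with all tumors above 50 mm3 were dosed i.p. for 20 days: 10 mL/kg/day, 5 mg/kg/day, and/or 5FU 15 mg/kg every 3 days. Body weight and tumor axes were recorded daily; tumor volume = 1/2 × a × b². Tumors were resected after treatment. Weight change was read after 17 days; mean ± SEM.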

HUVEC = assay: Uptake of ginsenosides by HUVEC in vitro; type: cell-based, human; conditions: compared to Rb1 and Rb2 (Fig. S5)
HUVECs [6] = assay: Cell viability assay; type: cell-based, human; conditions: Rd 1–50 μmol/L, SMI 5 μL/mL; 24 h; normoxia or hypoxia
In short: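 HUVECs were exposed to test compound for 24 h under normoxia or hypoxia (1% O2, 5% CO2). Viability was measured by MTT and expressed as a percentage of DMSO-treated cells under normoxia; n = 6.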

[7] = type: in vivo, Balb/c nude mice harboring LoVo xenografts
LoVo = assay: Uptake of ginsenosides by LoVo in vitro; type: cell-based, human; conditions: compared to Rb1 and Rb2 (Fig. S5)
FGF = assay: ELISA of FGF secretion in tumors; type: in vivo, Balb/c mice harboring LoVo xenografts; conditions: 15 days i.p.; SMI, Rd-H 5 mg/kg, Rb1, Rg1; vs vehicle
In short: as §1

HUVECs [8] = assay: Wound healing migration assay; type: cell-based, human; conditions: 24 h
In short: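 Confluent HUVEC monolayers were scratched with sterile pipette tips and given fresh DMEM containing test compound. Cells were incubated under normoxia or hypoxia (1% O2, 5% CO2) and imaged at 0 and 24 h. Migration length = (scratch area 0 h − scratch area 24 h)/scratch length; n = 6.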

[9] = Constituent ratio of ginsenosides in SMI, plasma, tumor and endothelial cells; type: in vivo, Balb/c nude mice harboring LoVo xenografts; conditions: 20 min after 15-day SMI treatment
In short: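 Tissues were sampled 20 min after the last dose of a 15-day i.p. course. Tumors were digested 1 h in DMEM with collagenase I (2 mg/mL) and DNase I (0.1 mg/mL), then strained through 40 μm mesh. CD31+ cells were enriched with PE anti-mouse CD31 and anti-PE magnetic particles, with purity checked by CD45/viability flow cytometry; n = 3. Each ratio = concentration of the constituent / summed eight ginsenosides.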

[10] = system: tumor vessels in LoVo xenografts; assay: CD31/α-SMA double staining, pericyte coverage around tumor vessels; type: in vivo, Balb/c nude mice; conditions: 15 days i.p.; SMI, Rd-H 5 mg/kg; vs vehicle
In short: as §2

[11] = 8-day vs single SMI 10 mL/kg/day i.p.
[12] = SMI i.p., single or multiple not given

SMILES: CC(C)=CCC[C@](C)(O[C@@H]1O[C@H](CO)[C@@H](O)[C@H](O)[C@H]1O)[C@H]1CC[C@]2(C)[C@@H]1[C@H](O)C[C@@H]1[C@@]3(C)CC[C@H](O[C@@H]4O[C@H](CO)[C@@H](O)[C@H](O)[C@H]4O[C@@H]4O[C@H](CO)[C@@H](O)[C@H](O)[C@H]4O)C(C)(C)[C@@H]3CC[C@]12C [Rd, ginsenoside Rd]
- Effect on cellular proliferation of HUVECs (EDU/HOECHST) (HUVECs [1]): no significant effect on cellular proliferation
- Reduction of the secretion of VEGF in tumors (VEGF; Rd-L 0.5 mg/kg): 32%
- Reduction of the secretion of VEGF in tumors (VEGF; SMI, Rd-H 5 mg/kg, Rb1, Rg1): 32%
- Effect on microvessels, branches and pericyte coverage ([2]; Rd-L 0.5 mg/kg): very modest effects
- Decrease of the number of CD31+ microvessels ([2]; SMI, Rd-H 5 mg/kg, vs vehicle): 37%
- Decrease of vessel branches ([2]; SMI, Rd-H 5 mg/kg, vs vehicle): 59%
- Concentration of ginsenosides, endothelial cells (TECs) [3]: most abundant distribution in TECs
- AUC0–∞ ratio Multiple/Single in plasma [4, 11]: 5.28
- Cmax ([4]; intraperitoneal, 10 mL/kg): ~10 µM
- Cmax ([4]; ip, 10 mL/kg): 3200 ng/mL
- Tmax ([4]; ip, 10 mL/kg): 4 h
- Cmax ([4]; ip, 10 mL/kg/day): 10400 ng/mL
- Tmax ([4]; ip, 10 mL/kg/day): 2 h
- AUC0–∞ in plasma relative to those of Re, Rg1, Rg3 and Ro ([4]; after single or multiple SMI administration): more than 20 times
- inhibition at 2 µM (HUVECs [5]): 18%
- inhibition at 10 µM (HUVECs [5]): 40%
- inhibition at 50 µM (HUVECs [5]): 56%
- Effect on tumor growth, given alone (LoVo xenografts): no significant effect on tumor growth
- Uptake by HUVEC (HUVEC): superior uptake
- Effect on cell viability of HUVECs (HUVECs [6]): no effect on the cell viability
- AUC0–∞ ratio Multiple/Single in tumors [7, 11]: 10.53
- AUC0–∞ of Rd in tumors, times higher than that of Rb1 [7, 12]: 8.0 times
- AUC0–∞ of Rd in tumors, times higher than that of Rb2/Rb3 [7, 12]: 7.3 times
- AUC0–∞ of Rd in tumors, times higher than that of Rc [7, 12]: 3.6 times
- AUC0–∞ of Rd in tumors, times higher than that of Ro [7, 12]: 266.6 times
- Uptake by LoVo (LoVo): superior uptake
- Suppression of the secretion of FGF in tumors (FGF): 68%
- Suppression of hypoxia-induced HUVEC migration (HUVECs [8]; 50 μmol/L): 88%
- Effect on HUVECs migration (HUVECs [8]; Rd 2, 10 and 50 μmol/L or SMI, hypoxia): suppressed HUVECs migration concentration-dependently
- Constituent ratio in TECs [9]: 40.3%
- Constituent ratio in plasma [9]: 16.0%
- Constituent ratio in tumor tissues [9]: 34.3%
- Increase of pericyte coverage around microvessels [10]: 2.1 fold
